This note sets out measurements from ChEMBL document CHEMBL3774355, “Quinoxalinone (Part II). Discovery of (Z)-3-(2-(pyridin-4-yl)vinyl)quinoxalinone derivates as potent VEGFR-2 kinase inhibitors” (Bioorg Med Chem, 2016).

Molecules are shown by their SMILES. Active and inactive are the calls of the source. The rule behind the calls is not given here.

Vascular endothelial growth factor receptor 2 (Homo sapiens), sequence (P35968 whole entry): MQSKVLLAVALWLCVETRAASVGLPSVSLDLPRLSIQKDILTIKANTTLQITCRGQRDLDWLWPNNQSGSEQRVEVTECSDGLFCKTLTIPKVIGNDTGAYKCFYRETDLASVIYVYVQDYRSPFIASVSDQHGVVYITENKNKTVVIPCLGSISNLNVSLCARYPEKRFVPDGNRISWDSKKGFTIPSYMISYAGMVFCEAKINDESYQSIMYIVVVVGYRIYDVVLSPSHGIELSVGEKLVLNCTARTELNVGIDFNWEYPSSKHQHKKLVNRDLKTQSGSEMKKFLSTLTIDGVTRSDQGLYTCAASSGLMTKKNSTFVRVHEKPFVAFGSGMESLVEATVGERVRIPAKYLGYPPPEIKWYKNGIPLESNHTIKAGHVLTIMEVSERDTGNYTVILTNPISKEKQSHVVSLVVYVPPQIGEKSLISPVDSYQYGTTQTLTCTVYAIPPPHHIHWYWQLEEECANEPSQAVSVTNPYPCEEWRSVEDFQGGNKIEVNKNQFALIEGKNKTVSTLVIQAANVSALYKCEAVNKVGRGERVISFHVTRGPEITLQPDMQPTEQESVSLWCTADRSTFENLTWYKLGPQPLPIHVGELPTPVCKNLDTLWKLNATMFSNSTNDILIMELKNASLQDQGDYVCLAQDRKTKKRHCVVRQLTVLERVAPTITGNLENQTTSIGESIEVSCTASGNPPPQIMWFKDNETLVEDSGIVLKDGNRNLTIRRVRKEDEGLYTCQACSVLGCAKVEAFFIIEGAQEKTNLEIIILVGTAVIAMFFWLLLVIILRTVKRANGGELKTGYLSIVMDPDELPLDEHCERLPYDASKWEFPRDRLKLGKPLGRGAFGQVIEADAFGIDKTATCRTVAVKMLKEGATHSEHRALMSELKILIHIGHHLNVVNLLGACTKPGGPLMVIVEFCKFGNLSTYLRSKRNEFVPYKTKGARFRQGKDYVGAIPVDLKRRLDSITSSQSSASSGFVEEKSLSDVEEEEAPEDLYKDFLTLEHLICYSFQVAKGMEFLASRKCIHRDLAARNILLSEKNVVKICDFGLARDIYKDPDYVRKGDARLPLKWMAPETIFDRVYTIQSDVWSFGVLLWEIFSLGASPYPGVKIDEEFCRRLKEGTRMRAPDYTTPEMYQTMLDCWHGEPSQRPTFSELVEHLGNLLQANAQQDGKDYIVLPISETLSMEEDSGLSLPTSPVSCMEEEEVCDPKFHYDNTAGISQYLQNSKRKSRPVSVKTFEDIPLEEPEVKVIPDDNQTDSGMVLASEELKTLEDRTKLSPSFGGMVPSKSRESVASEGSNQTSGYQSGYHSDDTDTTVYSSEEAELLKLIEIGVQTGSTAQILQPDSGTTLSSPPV

One assay deals with Fibroblast growth factor receptor 1 (Homo sapiens) (UniProt P11362). Kind of assay: Inhibition of human recombinant FGFR1 at 1 uM after 50 mins by microtiter plate based luciferase reporter gene assay.
Fibroblast growth factor receptor 1 (Homo sapiens), sequence (P11362 22-822 limits assumed): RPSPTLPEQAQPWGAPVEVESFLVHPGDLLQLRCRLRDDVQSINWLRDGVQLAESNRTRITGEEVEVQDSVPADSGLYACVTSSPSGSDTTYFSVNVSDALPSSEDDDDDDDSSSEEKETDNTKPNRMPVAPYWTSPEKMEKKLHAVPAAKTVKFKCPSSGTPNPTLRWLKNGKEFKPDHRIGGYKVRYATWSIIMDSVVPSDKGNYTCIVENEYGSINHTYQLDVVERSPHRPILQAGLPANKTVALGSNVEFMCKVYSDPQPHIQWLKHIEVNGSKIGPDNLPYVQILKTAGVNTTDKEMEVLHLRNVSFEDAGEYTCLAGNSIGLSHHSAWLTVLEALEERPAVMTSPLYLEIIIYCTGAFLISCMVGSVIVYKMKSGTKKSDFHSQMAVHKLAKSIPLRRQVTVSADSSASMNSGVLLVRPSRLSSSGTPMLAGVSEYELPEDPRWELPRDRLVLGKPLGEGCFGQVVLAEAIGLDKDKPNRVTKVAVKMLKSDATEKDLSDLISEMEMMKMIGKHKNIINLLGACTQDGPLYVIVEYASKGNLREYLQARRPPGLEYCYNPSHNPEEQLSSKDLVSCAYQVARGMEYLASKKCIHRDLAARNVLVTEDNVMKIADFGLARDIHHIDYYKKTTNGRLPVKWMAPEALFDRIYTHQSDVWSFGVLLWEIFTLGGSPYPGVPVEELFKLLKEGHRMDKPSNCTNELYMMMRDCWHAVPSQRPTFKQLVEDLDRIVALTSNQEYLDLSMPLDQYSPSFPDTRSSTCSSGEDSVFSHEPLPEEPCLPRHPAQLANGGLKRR
Settings: not given
In general terms: A reporter such as luciferase makes a cellular process visible.
For the compound `O=C(Cn1c(=O)c(/C=C\c2ccncc2)nc2ccccc21)Nc1ccc(Cl)cc1`, the inhibition (usually how much of the control response was suppressed) was found to be 5%.
As to `O=C(COc1nc2ccccc2nc1/C=C\c1ccncc1)Nc1ccc(Cl)cc1`, the inhibition stood at 0%.
In the case of `O=C(Cn1c(=O)c(/C=C\c2ccncc2)nc2ccccc21)Nc1ccc(Cl)c(Cl)c1`, the inhibition stood at 8%.
Same read-out and setting: in the case of `Cc1nc2ccccc2n(CC(=O)Nc2ccc(Cl)cc2)c1=O` it was 0%.
Take `O=C(Cn1c(=O)c(/C=C\c2ccncc2)nc2ccccc21)Nc1ccc(F)cc1`: the inhibition worked out at 2%.

Another assay has as its system HeLa. Put plainly: Cytotoxicity against human HeLa cells assessed as growth inhibition after 24 hrs by MTT assay.
Settings: not given
In kind it is functional, cell-based. In a few lines: (§1)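 Cells seeded at 8000/well in RPMI-1640 with 10% heat-inactivated FBS and left to adhere 10 h. Compound then added in RPMI-1640 with 1% FBS and 0.1% DMSO for 24 h at 37 °C. MTT added for 4 h, formazan dissolved in DMSO, OD read at 590 nm. Inhibition calculated relative to control and zero-setting wells; IC50 derived from inhibition ratios; two experiments in triplicate.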
In general terms: Tetrazolium assays rely on reduction of a dye to a coloured formazan, in cell work by metabolically active cells.
`O=C(Cn1c(=O)c(/C=C\c2ccncc2)nc2ccccc21)Nc1ccc(Cl)cc1`: the IC50 (usually the point on the concentration scale where inhibition reaches its midpoint) was over 100 µM.
`Cc1nc2ccccc2n(CC(=O)Nc2ccc(F)cc2)c1=O`: the 50% inhibitory concentration (IC50) came to 55.5 µM.
With `Cc1ccc(NC(=O)COc2nc3ccccc3nc2/C=C\c2ccncc2)cc1`, the IC50 was over 100 µM.
As for `O=C(COc1nc2ccccc2nc1/C=C\c1ccncc1)Nc1ccc(Cl)cc1`, the IC50 was over 100 µM.
On to `Cc1ccc(Nc2nccc(N(C)c3ccc4c(C)n(C)nc4c3)n2)cc1S(N)(=O)=O` [PAZOPANIB], for which the IC50 was over 100 µM.
Take `O=C(Cn1c(=O)c(/C=C\c2ccncc2)nc2ccccc21)Nc1ccc(Cl)c(Cl)c1`: the IC50 was over 100 µM.
As to `Cc1nc2ccccc2n(CC(=O)Nc2ccc(Cl)cc2)c1=O`, the IC50 was over 100 µM.
As to `O=C(Cn1c(=O)c(/C=C\c2ccncc2)nc2ccccc21)Nc1ccc(F)cc1`, the IC50 was over 100 µM.

The species entered for the next assay is Danio rerio. Kind of assay: Antiangiogenic activity against transgenic zebra fish embryos expressing green fluorescence protein assessed as inhibition of intersegmental vessel formation at 100 uM after 24 hrs by confocal fluorescence microscopy. The assay is classed as functional, organism-based.
Settings: not given
In a few lines:
(§2)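 Tg(flk1:GFP) embryos, dechorionated one day post-fertilization, 10 per well in 3 mL assay solution with 0.1% PTU added; compounds at 10, 50, 100 µM, 0.2% DMSO as vehicle control, vatalanib as positive control; 28 °C. ISV formation scored by confocal microscopy (50- and 100-fold) after 24 h treatment; repeated at least three times.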
Turning to `Cc1nc2ccccc2n(CC(=O)Nc2ccc(Cl)cc2)c1=O`, the inhibition result was “Active”.

Another assay has as its system K562. Kind of assay: Cytotoxicity against human K562 cells assessed as growth inhibition after 24 hrs by MTT assay. In kind it is functional, cell-based. The conditions noted are these: K562, 24 h. In a few lines:
as §1
With `O=C(Cn1c(=O)c(/C=C\c2ccncc2)nc2ccccc21)Nc1ccc(Cl)cc1`, the IC50 is 50.4 µM.
For `Cc1nc2ccccc2n(CC(=O)Nc2ccc(F)cc2)c1=O`, the IC50 is over 100 µM.
Still for that read-out and setting: in the case of `Cc1ccc(NC(=O)COc2nc3ccccc3nc2/C=C\c2ccncc2)cc1` it was over 100 µM.
Consider `O=C(COc1nc2ccccc2nc1/C=C\c1ccncc1)Nc1ccc(Cl)cc1`, for which the IC50 was determined as 49.9 µM.
Take `Cc1ccc(Nc2nccc(N(C)c3ccc4c(C)n(C)nc4c3)n2)cc1S(N)(=O)=O` [PAZOPANIB]: the IC50 is 89.3 µM.
Consider `O=C(Cn1c(=O)c(/C=C\c2ccncc2)nc2ccccc21)Nc1ccc(Cl)c(Cl)c1`, for which the IC50 was over 100 µM.
As for `Cc1nc2ccccc2n(CC(=O)Nc2ccc(Cl)cc2)c1=O`, the IC50 was over 100 µM.
In the case of `O=C(Cn1c(=O)c(/C=C\c2ccncc2)nc2ccccc21)Nc1ccc(F)cc1`, the IC50 is over 100 µM.

Another assay relates to HUVEC. Kind of assay: Antiangiogenic activity against HUVEC cells assessed as inhibition of VEGF-induced tube formation after 8 hrs by microscopic analysis. The assay is classed as functional, cell-based. The conditions noted are these: Homo sapiens. In a few lines: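 HUVECs trypsinized and seeded on Matrigel (polymerized 1 h, 37 °C) at 10^5 cells/well, incubated with compound at 0.1, 1 and 10 µg/mL for 8 h at 37 °C in CO2 until tube networks formed; Pazopanib as positive control. Morphology imaged in five random fields per well; experiment repeated 3 times.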
As for `O=C(Cn1c(=O)c(/C=C\c2ccncc2)nc2ccccc21)Nc1ccc(Cl)cc1`, the inhibition entry is “Dose-dependent effect”.
Turning to `O=C(COc1nc2ccccc2nc1/C=C\c1ccncc1)Nc1ccc(Cl)cc1`, the inhibition result was “Dose-dependent effect”.
As to `O=C(Cn1c(=O)c(/C=C\c2ccncc2)nc2ccccc21)Nc1ccc(Cl)c(Cl)c1`, the inhibition result was “Dose-dependent effect”.
The same measure, in the same setting: then `Cc1nc2ccccc2n(CC(=O)Nc2ccc(Cl)cc2)c1=O`, with “Dose-dependent effect”; and `O=C(Cn1c(=O)c(/C=C\c2ccncc2)nc2ccccc21)Nc1ccc(F)cc1`, with “Dose-dependent effect”.

The test system of another assay is MCF7. Put plainly: Cytotoxicity against human MCF7 cells assessed as growth inhibition after 24 hrs by MTT assay. In kind it is functional, cell-based. The conditions noted are these: MCF7, 24 h. The method, boiled down: as §1
`O=C(Cn1c(=O)c(/C=C\c2ccncc2)nc2ccccc21)Nc1ccc(Cl)cc1`: the IC50 was over 100 µM.
`Cc1nc2ccccc2n(CC(=O)Nc2ccc(F)cc2)c1=O`: the IC50 was over 100 µM.
Consider `Cc1ccc(NC(=O)COc2nc3ccccc3nc2/C=C\c2ccncc2)cc1`, for which the IC50 was determined as 60.2 µM.
On the same count and under the same terms, in the case of `O=C(COc1nc2ccccc2nc1/C=C\c1ccncc1)Nc1ccc(Cl)cc1` it was over 100 µM.
Turning to `Cc1ccc(Nc2nccc(N(C)c3ccc4c(C)n(C)nc4c3)n2)cc1S(N)(=O)=O` [PAZOPANIB], the IC50 amounted to 76.8 µM.
For the compound `O=C(Cn1c(=O)c(/C=C\c2ccncc2)nc2ccccc21)Nc1ccc(Cl)c(Cl)c1`, the IC50 worked out at 47.6 µM.
Consider `Cc1nc2ccccc2n(CC(=O)Nc2ccc(Cl)cc2)c1=O`, for which the IC50 was over 100 µM.
Still for that read-out and setting: in the case of `O=C(Cn1c(=O)c(/C=C\c2ccncc2)nc2ccccc21)Nc1ccc(F)cc1` it was 49 µM.

Another assay concerns the target Vascular endothelial growth factor receptor 2 (Homo sapiens) (UniProt P35968). The conditions noted are these: at 1 µM.
`O=C(Cn1c(=O)c(/C=C\c2ccncc2)nc2ccccc21)Nc1ccc(Cl)cc1` came in with an inhibition of 44%.
For the compound `O=C(COc1nc2ccccc2nc1/C=C\c1ccncc1)Nc1ccc(Cl)cc1`, the inhibition was determined as 37%.
The same measure, in the same setting: then `O=C(Cn1c(=O)c(/C=C\c2ccncc2)nc2ccccc21)Nc1ccc(Cl)c(Cl)c1`, with 56%; and `Cc1nc2ccccc2n(CC(=O)Nc2ccc(Cl)cc2)c1=O`, with 19%.
`O=C(Cn1c(=O)c(/C=C\c2ccncc2)nc2ccccc21)Nc1ccc(F)cc1` returned an inhibition of 6%.

System in another assay: not listed separately
Put plainly: Cytotoxicity against human BEAS2B cells assessed as growth inhibition after 24 hrs by MTT assay. The assay is classed as cell-based. The note with it: BEAS-2B. In a few lines: as §1
`O=C(Cn1c(=O)c(/C=C\c2ccncc2)nc2ccccc21)Nc1ccc(Cl)cc1`: the IC50 is over 100 µM.
`Cc1nc2ccccc2n(CC(=O)Nc2ccc(F)cc2)c1=O`: the IC50 is over 100 µM.
Consider `Cc1ccc(NC(=O)COc2nc3ccccc3nc2/C=C\c2ccncc2)cc1`, for which the IC50 was over 100 µM.
Turning to `O=C(COc1nc2ccccc2nc1/C=C\c1ccncc1)Nc1ccc(Cl)cc1`, the IC50 is over 100 µM.
Same read-out and setting: then `Cc1ccc(Nc2nccc(N(C)c3ccc4c(C)n(C)nc4c3)n2)cc1S(N)(=O)=O` [PAZOPANIB], with over 100 µM; and `O=C(Cn1c(=O)c(/C=C\c2ccncc2)nc2ccccc21)Nc1ccc(Cl)c(Cl)c1`, with over 100 µM; and `Cc1nc2ccccc2n(CC(=O)Nc2ccc(Cl)cc2)c1=O`, with over 100 µM.
In the case of `O=C(Cn1c(=O)c(/C=C\c2ccncc2)nc2ccccc21)Nc1ccc(F)cc1`, the IC50 is over 100 µM.

System in another assay: not listed separately
Put plainly: Cytotoxicity against human 3AO cells assessed as growth inhibition after 24 hrs by MTT assay.
Settings: not given
The assay is classed as functional, cell-based. The method, boiled down:
as §1
As for `O=C(Cn1c(=O)c(/C=C\c2ccncc2)nc2ccccc21)Nc1ccc(Cl)cc1`, the IC50 was over 100 µM.
On to `Cc1nc2ccccc2n(CC(=O)Nc2ccc(F)cc2)c1=O`, for which the IC50 was over 100 µM.
As to `Cc1ccc(NC(=O)COc2nc3ccccc3nc2/C=C\c2ccncc2)cc1`, the IC50 was over 100 µM.
Turning to `O=C(COc1nc2ccccc2nc1/C=C\c1ccncc1)Nc1ccc(Cl)cc1`, the IC50 is over 100 µM.
Consider `Cc1ccc(Nc2nccc(N(C)c3ccc4c(C)n(C)nc4c3)n2)cc1S(N)(=O)=O` [PAZOPANIB], for which the IC50 came out at 50.2 µM.
For `O=C(Cn1c(=O)c(/C=C\c2ccncc2)nc2ccccc21)Nc1ccc(Cl)c(Cl)c1`, the IC50 is over 100 µM.
Same read-out and setting: then `Cc1nc2ccccc2n(CC(=O)Nc2ccc(Cl)cc2)c1=O`, with 40.2 µM.
On the same count and under the same terms, in the case of `O=C(Cn1c(=O)c(/C=C\c2ccncc2)nc2ccccc21)Nc1ccc(F)cc1` it was over 100 µM.

System in a further assay: not listed separately
Put plainly: Cytotoxicity against human PC3 cells assessed as growth inhibition after 24 hrs by MTT assay. The conditions noted are these: PC-3, 24 h. The assay is classed as functional, cell-based. In a few lines:
as §1
Take `O=C(Cn1c(=O)c(/C=C\c2ccncc2)nc2ccccc21)Nc1ccc(Cl)cc1`: the IC50 was over 100 µM.
In the case of `Cc1nc2ccccc2n(CC(=O)Nc2ccc(F)cc2)c1=O`, the IC50 is over 100 µM.
On to `Cc1ccc(NC(=O)COc2nc3ccccc3nc2/C=C\c2ccncc2)cc1`, for which the IC50 was over 100 µM.
On the same count and under the same terms, then `O=C(COc1nc2ccccc2nc1/C=C\c1ccncc1)Nc1ccc(Cl)cc1`, with over 100 µM.
On the same count and under the same terms, in the case of `Cc1ccc(Nc2nccc(N(C)c3ccc4c(C)n(C)nc4c3)n2)cc1S(N)(=O)=O` [PAZOPANIB] it was over 100 µM.
Same read-out and setting: then `O=C(Cn1c(=O)c(/C=C\c2ccncc2)nc2ccccc21)Nc1ccc(Cl)c(Cl)c1`, with over 100 µM.
Consider `Cc1nc2ccccc2n(CC(=O)Nc2ccc(Cl)cc2)c1=O`, for which the IC50 is over 100 µM.
`O=C(Cn1c(=O)c(/C=C\c2ccncc2)nc2ccccc21)Nc1ccc(F)cc1`: the IC50 is 59.9 µM.

The species named for a further assay is Danio rerio. Put plainly: Antiangiogenic activity against transgenic zebra fish embryos expressing green fluorescence protein assessed as inhibition of intersegmental vessel formation at 10 to 100 uM after 24 hrs by confocal fluorescence microscopy.
Settings: not given
The assay is classed as functional, organism-based. In a few lines:
as §2
For the compound `O=C(Cn1c(=O)c(/C=C\c2ccncc2)nc2ccccc21)Nc1ccc(Cl)cc1`, the inhibition result is “Dose-dependent effect”.
With `O=C(COc1nc2ccccc2nc1/C=C\c1ccncc1)Nc1ccc(Cl)cc1`, the inhibition result was “Active”.
`O=C(Cn1c(=O)c(/C=C\c2ccncc2)nc2ccccc21)Nc1ccc(Cl)c(Cl)c1`: the inhibition result is “Dose-dependent effect”.
As to `O=C(Cn1c(=O)c(/C=C\c2ccncc2)nc2ccccc21)Nc1ccc(F)cc1`, the inhibition entry was “inactive”.
